An excerpt weighted towards active compounds, which were near 4.3% of everything screened.
TAAR1 antagonist: antagonists of human TAAR1. Q96RJ0. CHO RD-HGA16 TAAR1, Fluo-8 calcium fluorescence, antagonist. inhibition, % at 3 µM. 360,000 compounds, 1.5% hits;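 active means inhibition above a per-plate cutoff, the mean inhibition of test compounds on that plate plus 3 SD, cut at about 49% in these data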
Target sequence (Q96RJ0 whole entry, looked up): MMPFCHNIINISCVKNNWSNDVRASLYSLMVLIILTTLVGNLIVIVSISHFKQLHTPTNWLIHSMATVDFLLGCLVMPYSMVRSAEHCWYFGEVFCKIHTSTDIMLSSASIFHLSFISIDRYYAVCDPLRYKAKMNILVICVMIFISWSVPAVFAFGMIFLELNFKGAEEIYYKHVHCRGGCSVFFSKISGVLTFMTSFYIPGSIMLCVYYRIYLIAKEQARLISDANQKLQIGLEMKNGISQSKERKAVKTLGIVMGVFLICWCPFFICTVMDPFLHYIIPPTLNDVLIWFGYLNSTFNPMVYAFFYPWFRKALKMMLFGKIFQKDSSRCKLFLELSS
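Assay system: RD-HGA16 CHO cells with stable hTAAR1 and Gα16 / Reagent: EC80 β-phenethylamine stimulus / Doses: 3 µM, single point / Timing: dye loading 75 min at 37 °C, then 30 min room temperature / Measured by: Fluo-8 intracellular calcium dye fluorescence, real-time kinetic reads / Controls: vehicle wells and EC80 agonist wells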
HTR2A ag: activates the mouse 5-HT2A serotonin receptor; AID 624169; 360,000 compounds, 0.66% hits; activation, % at 7.6 µM; CHO-K1 mHTR2A beta-arrestin complementation, luminescence; percent of 30 µM serotonin response; P35363;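 active means activation above a run cutoff, the mean activation of all tested compounds plus 3 SD, cut at about 14% in these data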
TAAR1 agonist: human TAAR1 agonism; Q96RJ0; CHO RD-HGA16 TAAR1, Fluo-8 calcium fluorescence; vehicle wells 0%, saturating PEA agonist 100%; activation, % at 3 µM; 360,000 compounds, 0.99% hits; AID 624467;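 active means activation above the mean activation of all test compounds in the run plus 3 SD, cut at about 38% in these data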
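Assay system: CHO-derived RD-HGA16 cells with stable Gα16 and human TAAR1; timing: 17-24 h seeding, 75 min 37 °C dye, 30 min RT; read-out: % activation from peak over basal fluorescence ratio, DMSO-to-PEA scaled; measured by: kinetic Fluo-8 calcium fluorescence; benchmarks: low control DMSO, high control PEA (EC100); doses: 3 µM single concentration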
MC4R barr agon: activates human MC4R beta-arrestin recruitment; P32245; U2OS MC4R beta-arrestin complementation, luminescence; percent of melanotan II response, DMSO zero; activation, % at 8.9 µM; 360,000 compounds, 0.98% hits;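 active means activation above a per-plate cutoff, the mean activation of sample wells on that plate plus 3 SD, cut at about 8% in these data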
Target sequence (P32245 whole entry, looked up): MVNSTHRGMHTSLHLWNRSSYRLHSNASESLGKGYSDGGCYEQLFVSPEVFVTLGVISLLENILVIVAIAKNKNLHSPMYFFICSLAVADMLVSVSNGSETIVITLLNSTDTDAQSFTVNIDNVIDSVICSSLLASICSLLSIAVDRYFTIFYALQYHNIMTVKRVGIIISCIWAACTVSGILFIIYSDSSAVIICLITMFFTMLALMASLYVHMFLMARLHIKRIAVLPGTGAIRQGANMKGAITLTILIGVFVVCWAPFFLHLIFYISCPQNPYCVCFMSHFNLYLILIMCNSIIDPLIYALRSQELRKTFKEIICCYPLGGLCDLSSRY
MC4R antag cAMP: blocks human MC4R cAMP signaling; inhibition, % at 6.5 µM; P32245; MC4R-expressing cells, MTII-stimulated cAMP, LANCE TR-FRET; AID 540295; 360,000 compounds, 0.48% hits;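 active means inhibition above its plate's cutoff, the mean of tested wells on that plate plus 3 SD, cut at about 29% in these data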
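Test system: U2OS cells stably expressing human melanocortin 4 receptor (MC4R); also added: Melanotan II challenge; compound: 6.5 µM single dose; timing: 30-min compound preincubation, 1-h Melanotan II challenge, 1-h detection, room temperature; signal: Eu-cAMP/anti-cAMP TR-FRET, emission 671 nm; repeats: one well per compound, no replicates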
B2AR ag: human beta-2 adrenergic receptor agonism by FAP; AID 504454; 340,000 compounds, 0.43% hits; Am2.2-beta2AR cells, FAP receptor internalization, flow cytometry; P07550; response, % (no concentration beside the values);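 active means response above a set limit, near 3 SD of response in nonfluorescent compounds, cut at about 42% in these data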
U2OS cAMP counter: nonselective cAMP signaling inhibitor, MC4R antagonist counter-screen | shares compounds with MC4R antag cAMP | parental U2OS, forskolin cAMP, LANCE TR-FRET | inhibition, % at 6.5 µM | 1,600 compounds, 26% hits | AID 602193;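 active means mean inhibition over triplicates above the low-control well mean plus 3 SD, set per campaign, cut at about 13% in these data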;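 further: signal is single emission at 671 nm which falls as cellular cAMP rises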
MC4R antag conf: human MC4R cAMP antagonism confirmation; shares compounds with MC4R antag cAMP; MC4R-expressing cells, MTII-stimulated cAMP, TR-FRET; inhibition, % at 6.5 µM; 1,600 compounds, 27% hits; AID 602195; in the data active means inhibition above about 29%
Numbers stand for hits; n = inactive; x = no result given.

SMILES	TAAR1 antagonist	HTR2A ag	TAAR1 agonist	MC4R barr agon	MC4R antag cAMP	B2AR ag	U2OS cAMP counter	MC4R antag conf
CCOc1cccc(/C=N/N2CCN(c3ccc(Cl)cc3)CC2)c1O	n	n	n	n	32	n	n	n
O=C(O)c1ccc(N/N=C/c2ccc(-c3ccccc3)cc2)cc1	n	n	n	n	n	n	x	x
COc1ccc(/C=N\NC(=O)c2ccc([N+](=O)[O-])cc2)cc1COc1c(F)c(F)cc(F)c1F	n	n	n	n	n	n	x	x
Cc1cccc(C(=O)CC(=O)c2cc(Cl)ccc2O)c1	x	n	x	n	n	n	x	x
CC1=CC(=O)C(C(C)C)=C/C1=N/OS(=O)(=O)c1ccccc1	n	n	n	31	71	n	36	91
C=CCc1cccc2cc(C(=O)N3CCN(C(=O)c4ccccc4)CC3)c(=O)oc12	n	n	n	n	30	n	n	n
CN1CCCCC(NC(=O)c2ccc(F)cc2)C1=O (centres undefined)	n	x	n	x	x	x	x	x
CN(C)S(=O)(=O)n1cc(/C=C(\NC(=O)c2ccccc2Cl)C(=O)NCCCN2CCOCC2)c2ccccc21	n	n	n	n	n	n	x	x
CCCc1c(C)nc(N2CCN(c3ccccc3F)CC2)[nH]c1=O	n	n	n	n	n	n	x	x
C[C@H](CO)N1C[C@H](C)[C@@H](CN(C)C(=O)Nc2ccc3c(c2)OCO3)Oc2c(NC(=O)Nc3ccc(C(F)(F)F)cc3)cccc2C1=O	80	n	n	n	56	n	n	30
C[C@H]1CN([C@@H](C)CO)C(=O)c2cccc(NC(=O)Nc3ccc(C(F)(F)F)cc3)c2O[C@@H]1CN(C)Cc1ccc(Cl)c(Cl)c1	51	n	n	n	41	n	n	n
C[C@H](O)[C@@H]1CN2CCc3ccc(-c4ccc5c(c4)OCO5)cc3[C@@H]2C[C@@H]1N(C)C(=O)c1cccc(Cl)c1	n	x	n	x	x	x	x	x
CS(=O)(=O)N1CCN(c2ccccc2NC(=S)NC(=O)c2cccs2)CC1	n	n	n	n	30	n	n	n
CCOc1ccc(/C=C/[N+](=O)[O-])c2ccccc12	x	n	x	n	41	78	n	n
Cc1sc2nc(CN3CCOCC3)nc(Cl)c2c1C	n	n	n	n	31.9	n	n	n
CCCC(=O)OC[C@H]1CN([C@H](C)c2ccccc2)S(=O)(=O)c2c(F)cccc2O1	n	x	n	x	x	x	x	x
C[C@H]1CN([C@@H](C)CO)C(=O)CCCn2nncc2CO[C@H]1CN(C)C(=O)Nc1cccc(Oc2ccccn2)c1	n	n	n	n	n	x	x	x
CCOC(=O)N1CCN(S(=O)(=O)N2CCCC(C(=O)NCCCN3CC(C)CC(C)C3)C2)CC1 (centres undefined)	n	n	n	n	n	n	x	x
CC(C)Nc1nc(NCCN2CCNC2=O)c2sccc2n1	n	n	n	n	n	x	x	x
O=C(CNC(=O)/C(=C\c1ccccc1)NC(=O)c1ccc(Br)cc1)OCc1ccccc1	n	n	n	n	n	n	x	x
COC(=O)C(Cc1ccc(O)cc1)NC(=O)c1ccccc1 (centres undefined)	n	n	n	n	49	n	16	41
COc1ccc(NC(=O)c2cc([N+](=O)[O-])ccc2N2CCN(C)CC2)cc1	n	n	n	n	29	n	n	n
COc1ccc(-c2ccc(CCC(=O)O)n2CC(=O)Nc2ccccc2C)cc1	n	n	n	n	31	n	n	n
CCCCNC(=O)C1(C)CCCCN1Cc1ccc2ccccc2c1 (centres undefined)	n	n	n	n	n	x	x	x
CC(NC(=O)COC(=O)CNS(=O)(=O)/C=C/c1ccccc1)c1ccccc1 (centres undefined)	n	n	n	n	29.7	n	n	n
SMILES	TAAR1 antagonist	HTR2A ag	TAAR1 agonist	MC4R barr agon	MC4R antag cAMP	B2AR ag	U2OS cAMP counter	MC4R antag conf
O=c1oc2cc(O)c(Cl)cc2c2ccccc12	n	n	n	n	56.4	n	41.2	63.6
Cc1cccc(N2C(=O)C(O)=C(C(=O)c3cccs3)C2c2ccccc2)n1 (centres undefined)	n	n	n	n	30	n	n	n
CC(C)c1ccc(Nc2nnc(SC3CCOC3=O)s2)cc1 (centres undefined)	n	n	n	n	31	n	41	33
OCCN1CCN(c2cc(C(F)(F)F)nc3c(F)cccc23)CC1	n	n	n	n	29.6	n	n	n
CC(=O)/C=C1\OCc2cc(OCc3ccccc3)ccc21	n	n	n	x	x	x	x	x
CC(CN1CCCCC1)NC(=O)c1cccs1 (centres undefined)	n	n	n	n	n	n	x	x
COC(=O)C=C1CCC2C3CCC4=CC(=O)C(Br)CC4(C)C3C(=O)CC12C (centres undefined)	n	n	n	n	30.8	n	n	n
CN(CC(=O)Nc1ccc(F)cc1)CC(=O)N1CCc2ccccc21	n	n	n	n	n	n	x	x
COc1ccc(S(=O)(=O)N2CCOCC2)cc1NC(=O)COC(=O)c1oc2ccccc2c1C	n	n	n	n	n	n	x	x
CC(C)c1ccc(NC(=O)CSc2nc3ccsc3c(=O)n2CCC(=O)O)cc1	n	n	n	n	35	n	n	n
CC(NC(=O)c1ccc(OC2CCN(Cc3ccccn3)CC2)cc1)c1nccs1 (centres undefined)	n	n	n	n	28.9	n	n	n
CCS(=O)(=O)N1Cc2ccccc2CC1C(=O)N(C)Cc1ccc(OC)c(F)c1 (centres undefined)	n	n	n	n	34	n	n	n
O=C(N/N=C\c1cccc(Cl)c1)c1ccc(Cn2cc(Br)c([N+](=O)[O-])n2)o1	n	n	n	n	n	n	x	x
CC(C)(C)c1nc(SCC(=O)NC2CCCC2)c2ccccc2n1	n	n	n	n	29.3	n	n	n
O=C(COc1ccc([N+](=O)[O-])cc1)Nc1ccc2c(c1)OCO2	n	n	n	n	32.2	n	n	n
COC(=O)c1ccc(/C=C/C(=O)OCC(=O)Nc2sccc2C(N)=O)cc1	x	n	x	n	35.8	n	14.9	29.5
O=C(CN1C(=O)NC2(CCCC2)C1=O)NCc1ccc(F)cc1	n	n	n	n	n	n	x	x
CC(=O)c1ccc(OCc2cc(C(=O)NCC3CCCCO3)no2)cc1 (centres undefined)	n	n	n	n	n	n	x	x
CCOc1ncccc1C(=O)Nc1nc(C(C)(C)C)cs1	n	n	n	8.7	34	n	n	n
Cc1cc(C)n(-c2nc(Nc3ccccc3)nc(-n3nc(C)cc3C)n2)n1	n	n	n	n	n	n	x	x
